# Measured values from PubChem BioAssay.
# The source made the active and inactive calls.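 The calls were made as follows, unless noted: active = viability at or under a set limit in both replicates, limit being median viability minus 3 SD (cut at about 48% in these data, passing the limit was not always enough); inconclusive = at or under the limit in just one replicate; inactive = at or above the limit in both replicates.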
# Assays:
# [1] = Her2 expression decrease, cell viability multiplex – SKBR3 breast tumor cells, AlphaScreen, ATP viability, primary screen (AID 461;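 active = Her2 level under about 52% in both replicate screens, with viability over 70% of control, limit read from the data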;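 as to Her2 level: lower value means less Her2 protein in the cells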;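 as to viability: percent of carrier control wells set as 100% viability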); conditions: SKBR3 Her2 protein level, 18-24 h, measured here: SKBR3 viability, ATP luminescence, at 10 µM
# [2] = target: Receptor tyrosine-protein kinase erbB-2 (Homo sapiens) (UniProt P04626); test: as above; conditions: 18-24 h, at 10 µM, stronger effect = lower value
# Chain of Receptor tyrosine-protein kinase erbB-2 (Homo sapiens) (P04626 whole entry, looked up): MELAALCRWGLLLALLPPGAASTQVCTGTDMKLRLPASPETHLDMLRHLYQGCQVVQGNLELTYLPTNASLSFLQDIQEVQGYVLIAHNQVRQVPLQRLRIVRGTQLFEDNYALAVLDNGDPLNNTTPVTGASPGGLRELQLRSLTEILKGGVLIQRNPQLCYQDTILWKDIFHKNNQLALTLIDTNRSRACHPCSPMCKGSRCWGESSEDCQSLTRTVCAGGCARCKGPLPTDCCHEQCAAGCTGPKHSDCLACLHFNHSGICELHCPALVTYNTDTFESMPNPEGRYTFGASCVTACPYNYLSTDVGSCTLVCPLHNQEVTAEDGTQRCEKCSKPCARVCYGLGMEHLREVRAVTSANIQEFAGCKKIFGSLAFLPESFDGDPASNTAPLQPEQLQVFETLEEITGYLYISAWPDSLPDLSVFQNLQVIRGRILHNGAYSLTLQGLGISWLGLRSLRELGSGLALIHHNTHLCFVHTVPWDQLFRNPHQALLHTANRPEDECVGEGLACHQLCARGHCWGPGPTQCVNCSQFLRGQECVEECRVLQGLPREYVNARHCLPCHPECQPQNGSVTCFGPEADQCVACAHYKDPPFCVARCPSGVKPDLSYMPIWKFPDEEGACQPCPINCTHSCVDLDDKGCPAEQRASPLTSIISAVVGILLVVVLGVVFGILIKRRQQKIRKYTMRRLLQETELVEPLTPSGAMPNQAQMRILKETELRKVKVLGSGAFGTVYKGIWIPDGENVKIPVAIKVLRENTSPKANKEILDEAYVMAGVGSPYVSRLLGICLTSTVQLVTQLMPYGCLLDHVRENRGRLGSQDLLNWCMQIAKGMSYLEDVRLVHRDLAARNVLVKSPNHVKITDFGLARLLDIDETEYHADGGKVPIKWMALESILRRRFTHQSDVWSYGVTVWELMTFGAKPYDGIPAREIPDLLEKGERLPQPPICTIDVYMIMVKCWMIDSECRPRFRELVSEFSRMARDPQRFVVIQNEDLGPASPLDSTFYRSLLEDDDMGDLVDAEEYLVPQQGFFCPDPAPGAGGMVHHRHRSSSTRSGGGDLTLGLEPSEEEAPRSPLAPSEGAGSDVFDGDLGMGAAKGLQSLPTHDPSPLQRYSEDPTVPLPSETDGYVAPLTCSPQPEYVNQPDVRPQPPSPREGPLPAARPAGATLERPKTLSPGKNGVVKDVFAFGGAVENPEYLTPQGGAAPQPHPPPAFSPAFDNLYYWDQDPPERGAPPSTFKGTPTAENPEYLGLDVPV
# [3] = reduced viability of SK-BR-3 breast cancer cells – cell-based, 24 h, human, pilot screen (AID 572;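 active = viability at or below 10% of carrier control in both of two separate runs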;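 also: compound exposure lasted between 18 and 24 h rather than exactly 24 h; 100% = carrier-treated control wells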); conditions: SK-BR-3 viability, CellTiter-Glo luminescence, at 10 µM, stronger effect = lower value
# [4] = HUVEC growth inhibition – cell-based, human, primary screen (AID 575;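 active = viability at or below 30% in both replicate assays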;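 also: 100% = median of untreated cell wells with 0.1% DMSO on each plate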); conditions: HUVEC proliferation, CellTiter-Glo luminescence, 72 h; at 10 µM; stronger effect = lower value
# Procedure, shortened: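 Test system: primary human umbilical vein endothelial cells. Quantity: 1250 cells/well. Compound: single 10 µM dose, 0.1% DMSO, from 5x medium stock. Timing: 72 h treatment at 37 °C. Detection: ATP-based CellTiter-Glo luminescent read. Benchmarks: vehicle and MePR control wells. Format: 384-well plates coated with collagen.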
# [5] = H69AR cell proliferation blockers – human, duplicate replicates, primary screen (AID 580); conditions: H69AR lung tumor cells viability, ATP luminescence, 72 h; at 10 µM; stronger effect = lower value;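 also: 100% = mean luminescence of untreated wells and 0% = no signal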
# [6] = MRP1 drug-resistance reversers in H69AR cells – cell-based, doxorubicin co-treatment, pilot screen (AID 601;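 active = viability loss from added drug above about 55%, and viability with drug at most 40%, in both replicates, limit read from the data, passing the limit was not always enough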); conditions: CellTiter-Glo, 72 h, at 10 µM; for differential viability (reversal): stronger effect = higher value
# [7] = yeast transport mutant growth inhibition pilot in 384-well plates, post-Golgi transport modulator project (AID 636; in the data active = inhibition above about 31%); conditions: absorbance 615 nm, about 18 h, stronger effect = higher value
# [8] = growth suppression of yeast trafficking mutant, preliminary HTS, modulators of trafficking downstream of Golgi apparatus project, 1536-format plate, OD 615 nm (AID 637; in the data active = inhibition above about 30%); conditions: yeast transport mutant growth, absorbance 615 nm, 18 h; stronger effect = higher value
# [9] = H69AR cells + 2 uM doxorubicin, measured here: viability with 2 uM doxorubicin, stronger effect = lower value
# [10] = H69AR cells, compound alone cytotoxicity
SMILES,viability [1],Her2 level [2],viability [3],viability [4],viability [5],differential viability (reversal) ([6]; H69AR cells + 2 uM doxorubicin),"viability [6, 9]","viability [6, 10]",inhibition [7],inhibition [8]
Cn1cccc1Cc1nnc(SCC(N)=O)n1-c1ccc(F)cc1,88%,94.5% (inactive),88% (inactive),98.5% (inactive),99.8% (inactive),12.2% (inactive),87.6%,99.8%,-1.28% (inactive),1.33% (inactive)
O=C(Nc1nccs1)c1ccc(Cl)c(S(=O)(=O)N2CCCCC2)c1,89%,65% (inactive),89% (inactive),84.3% (inactive),87.2% (inactive),-9.49% (inactive),96.7%,87.2%,-5.81% (inactive),3.83% (inactive)
COc1ccccc1C1/C(=C(/O)c2ccccc2)C(=O)C(=O)N1CC(C)C (stereo not given),104%,89.5% (inactive),104% (inactive),81.4% (inactive),82.1% (inactive),-2.33% (inactive),84.4%,82.1%,-2.47% (inactive),5.24% (inactive)
CC(C)COc1ccc(-c2nnn(CC(=O)N3CCCC3)n2)cc1,86%,85% (inactive),86% (inactive),108% (inactive),104% (inactive),14.9% (inactive),88.9%,104%,-8.67% (inactive),16.9% (inactive)
COc1ccc(N2CCN(C(=O)CSc3nnc(Cn4nnc5ccccc54)n3C)CC2)cc1,99.5%,111% (inactive),99.5% (inactive),108% (inactive),103% (inactive),11.4% (inactive),92.1%,103%,-1.97% (inactive),-6.61% (inactive)
CCCc1cc(=O)n2[nH]cnc2n1,104%,102% (inactive),104% (inactive),110% (inactive),100% (inactive),3.53% (inactive),96.6%,100%,-6.22% (inactive),0.67% (inactive)
Cn1c(N2CCC(C(N)=O)CC2)nc2c1c(=O)n(Cc1ccc(Br)cc1)c(=O)n2C,95%,84.5% (inactive),95% (inactive),98.5% (inactive),102% (inactive),8.06% (inactive),93.8%,102%,3.38% (inactive),-5.08% (inactive)
Cc1nc2sc3c(c2c(=O)o1)CCC3,110%,80.5% (inactive),110% (inactive),84.3% (inactive),88.1% (inactive),-14.3% (inactive),102%,88.1%,-3.42% (inactive),6.89% (inactive)
COc1ccc(OC)c(-n2nnnc2SCC(=O)NCc2ccc3c(c2)OCO3)c1,98.5%,88% (inactive),98.5% (inactive),84.4% (inactive),93.9% (inactive),-1.01% (inactive),94.9%,93.9%,-5.87% (inactive),5.57% (inactive)
COc1ccc(-c2c3c(=O)n(C)c(=O)n(C)c3cn2-c2cccc(OC)c2)cc1,105%,97% (inactive),105% (inactive),95.9% (inactive),89.7% (inactive),-3.48% (inactive),93.2%,89.7%,0.39% (inactive),-6.03% (inactive)
O=C(CSc1nnnn1C1CCCC1)N1CCN(C(=O)c2ccco2)CC1,82%,89.5% (inactive),82% (inactive),105% (inactive),105% (inactive),1.94% (inactive),103%,105%,-3.11% (inactive),4.59% (inactive)
Cc1cccc(N(C)C(=O)c2coc(=O)c3ccccc23)c1,85%,81% (inactive),85% (inactive),82.9% (inactive),85.8% (inactive),-2.86% (inactive),88.7%,85.8%,-3.16% (inactive),-1.64% (inactive)
Brc1ccc(C2=Nn3c(nnc3-c3ccncc3)SC2)cc1,94.5%,79.5% (inactive),94.5% (inactive),82.8% (inactive),77.1% (inactive),-14.3% (inactive),91.4%,77.1%,-2.89% (inactive),-0.36% (inactive)
Cc1ccc2cc(CN(CC(C)C)C(=O)C3CCCO3)c(=O)[nH]c2c1 (stereo not given),95%,98% (inactive),95% (inactive),102% (inactive),102% (inactive),5.11% (inactive),96.8%,102%,-2.5% (inactive),-4.18% (inactive)
COc1ccccc1C(=O)N1CCCC(c2nc(-c3cc(OC)c(OC)c(OC)c3)no2)C1 (stereo not given),120%,90% (inactive),120% (inactive),99.4% (inactive),78.8% (inactive),23.2% (inactive),55.6%,78.8%,-6.71% (inactive),7.3% (inactive)
O=C(N1CCN(c2ccccc2F)CC1)C12CC3CC(CC(C3)C1)C2,88.5%,87.5% (inactive),88.5% (inactive),93.7% (inactive),89.9% (inactive),-8.84% (inactive),98.7%,89.9%,-5.6% (inactive),3.97% (inactive)
